The list is not random: actives were taken first. Their share in the collection is about 1.3%.
C-LANA FP – blocks KSHV LANA C-terminal domain binding to DNA; MBP-C-LANA/FAM-LBS DNA binding, fluorescence polarization; inhibition, % at 9 µM; actives 0.078% (n = 340,000);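 active = highest replicate inhibition at or above 60% at 9 µM, even if other replicates fall short; inactive = all replicates below 60% inhibition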
EBV gp42 block – blocks Epstein-Barr virus glycoprotein 42 binding. AID 1085. actives 0.42% (n = 220,000). inhibition, % (tested at 21.74 µM). Fluorescence polarization binding assay, mP read-out. Q1HVG2; in the data active = inhibition above about 50%
Keap1-Nrf2 PPI – disrupts human Keap1 binding to Nrf2 peptide; inhibition, % at 9.4 µM; AID 504523; actives 0.15% (n = 340,000); Keap1 Kelch-Nrf2 peptide fluorescence polarization, 1536-well; Q14145; in the data active = inhibition above about 12%; inconclusive = no clear call, values can overlap the other calls; inactive = below about 7.3%;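 also: human Keap1 Kelch domain with fluorescein labeled Nrf2 9mer peptide probe; higher means more block of Keap1 binding to Nrf2 peptide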
Target sequence (Q14145 whole entry, looked up, the tested form may be a part): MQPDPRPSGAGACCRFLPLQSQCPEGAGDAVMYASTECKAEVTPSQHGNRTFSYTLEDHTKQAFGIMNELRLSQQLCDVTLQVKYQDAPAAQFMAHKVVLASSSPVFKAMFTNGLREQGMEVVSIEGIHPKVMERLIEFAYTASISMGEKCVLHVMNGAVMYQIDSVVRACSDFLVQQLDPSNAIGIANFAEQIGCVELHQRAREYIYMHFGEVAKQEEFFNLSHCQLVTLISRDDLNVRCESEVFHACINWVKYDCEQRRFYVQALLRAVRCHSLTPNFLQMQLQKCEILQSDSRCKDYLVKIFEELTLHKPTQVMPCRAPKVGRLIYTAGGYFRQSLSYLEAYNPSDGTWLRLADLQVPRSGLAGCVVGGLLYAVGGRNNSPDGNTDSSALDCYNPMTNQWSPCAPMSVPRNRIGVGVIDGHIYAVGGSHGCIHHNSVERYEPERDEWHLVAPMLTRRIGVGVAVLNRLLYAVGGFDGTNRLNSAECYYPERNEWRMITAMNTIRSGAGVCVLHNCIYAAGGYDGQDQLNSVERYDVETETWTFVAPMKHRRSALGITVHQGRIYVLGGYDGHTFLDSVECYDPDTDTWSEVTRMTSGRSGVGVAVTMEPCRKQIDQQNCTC
T cell HTS – T cell immune modulation candidate; AID 2052; 2C CD8+ T cell-vesicle binding, flow cytometry; stronger effect = lower value; response (vesicle binding), % at 7 µM; actives 0.068% (n = 330,000);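 active = response, share of CD8 T cells binding vesicles, and their 90th percentile fluorescence all below set limits, cut at about 80% in these data, passing the limit was not always enough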;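 also: values below 100% mean blocked vesicle binding to the CD8+ T cells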
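Read-out – percent CD8+ FL2 mean versus row control · System – murine 2C transgenic CD8+ T lymphocytes · Times – 1.5 h cell–vesicle binding at 37 °C, then 20 min icy labelling · Control set – naked vesicles low, QL9 vesicles with vehicle high · Detection – cytometric PE anti-B7-1 and Alexa647 anti-CD8 signals after 1% paraformaldehyde fixation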
MEX-5 binding – C. elegans MEX-5 TCR-2 RNA binding activity; Q9XUB2; MEX-5/FITC-TCR2 RNA binding, fluorescence polarization; stronger effect = lower value; activity score (negative = inhibition of binding), % at 10 µM; actives 0.38% (n = 300,000);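 active = inhibition past about -25% in most replicates, and total fluorescence under double the plate's negative control median, limit read from the data; inconclusive = replicates evenly split on the limit, or fluorescence at least double controls; inactive = too little inhibition in most replicates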
GRK2 inh – human GRK2 inhibition via aptamer displacement; P25098; bead flow cytometry, FAM-aptamer displacement from GRK2; inhibition of aptamer binding, % at 10 µM; actives 0.59% (n = 330,000);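 active = inhibition of aptamer binding above 40%, roughly 3 SD of noise, on plates passing a quality check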;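 also: median bead fluorescence of bound FAM aptamer so fluorescent compounds give negative values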
Keap1 Kelch bind – Keap1 (human) Kelch domain binding; actives 8% (n = 400); max delta Tm, degrees C; Keap1 Kelch thermal shift, delta Tm; stronger effect = higher value; shares compounds with Keap1-Nrf2 PPI; in the data active = max delta Tm above about 0.48 degrees C
Dye-only ctr – shifts Sypro Orange melt without protein, a false positive; AID 651858; 140 tested, under 10 active; Sypro Orange dye-only thermal melt, no protein, delta Tm; top dose 26 µM; delta Tm, degrees C (no concentration beside the values); shares compounds with Keap1-Nrf2 PPI;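 active = at highest dose tested, delta Tm positive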
Large screens that a line does not name were inactive (follow-up assays come after a bar, where shown).

CC1(OC(=O)c2cccs2)C(=O)C=C2C=C(c3ccc(C#N)cc3)OC=C2C1=O (stereo unspecified)	none (no result: C-LANA FP, EBV gp42 block, Keap1-Nrf2 PPI)
O=C1c2ccccc2-c2onc3c(Oc4ccccc4)cc(O)c1c23	none (no result: C-LANA FP, Keap1-Nrf2 PPI, T cell HTS, MEX-5 binding, GRK2 inh)
CCOc1ccc2noc3c2c1C(=O)c1ccccc1-3	Keap1-Nrf2 PPI 21, MEX-5 binding inconclusive | Keap1 Kelch bind inactive
Nc1c(O)cccc1C(=O)O	none (no result: EBV gp42 block)
CSc1nnc(-c2cccs2)n1-c1ccccc1	none
COc1ccc(S(=O)(=O)C(C#N)c2nc3ccccc3nc2N2CCCCC2)cc1 (stereo unspecified)	none
COc1ccc(C=Nc2cccnc2N)cc1	Keap1-Nrf2 PPI 23 (no result: EBV gp42 block) | Keap1 Kelch bind inactive
COc1ccc2nc3ccccc3nc2c1NC(=O)c1ccccc1Cl	Keap1-Nrf2 PPI 16, MEX-5 binding -35 | Keap1 Kelch bind inactive
COc1ccc(C(CNC(=O)c2cccc(NS(=O)(=O)c3ccc(C)c(F)c3)c2)N2CCOCC2)cc1 (stereo unspecified)	none (no result: EBV gp42 block)
CC(C)(C)c1ccc(C2=CC(c3ccccc3F)n3ncnc3N2)cc1 (stereo unspecified)	none (no result: EBV gp42 block)
CCOC(=O)C1=C(C)NC(C)=C(C(=O)OCC)C1C(=O)OCC(=O)N(C)C1CCS(=O)(=O)C1 (stereo unspecified)	none
CC1=C(C#N)c2nc(N)c(C#N)c(C)c2/C1=C\c1ccc(-c2ccccc2C(=O)O)o1	Keap1-Nrf2 PPI 92, MEX-5 binding -52 (no result: T cell HTS, GRK2 inh) | Keap1 Kelch bind 2.3
CC(=O)Nc1ccc2c(c1)N(C(=O)CN(C)C)c1ccccc1CC2	Keap1-Nrf2 PPI 123 | Keap1 Kelch bind inactive
CN1C(=O)c2cccc3c(S(=O)(=O)N(C)C)ccc1c23	none (no result: EBV gp42 block)
CCCNS(=O)(=O)c1ccc(CCC(=O)NCC2CCCO2)cc1 (stereo unspecified)	none
O=C(NN1C(=O)c2ccccc2NC1c1ccc([N+](=O)[O-])o1)c1ccc(Br)cc1 (stereo unspecified)	none
Cn1ccnc1Sc1cc(NCCCO)c([N+](=O)[O-])c2nonc12	Keap1-Nrf2 PPI 13 | Keap1 Kelch bind inactive
CCCN1CCC(N(CCc2ccccc2)Cc2ccccc2)CC1	none (no result: EBV gp42 block)
O=C(Nc1ccc(NC(=O)C2CC2)cn1)c1ccccc1	none (no result: EBV gp42 block)
COc1ccc(NC(=O)c2cccc(-c3ccc(O)cc3)c2)cn1	Keap1-Nrf2 PPI 13 (no result: EBV gp42 block) | Keap1 Kelch bind inactive
O=C1CSC(c2ccc(Cl)c(Cl)c2)N1c1nccs1 (stereo unspecified)	none (no result: EBV gp42 block, MEX-5 binding)
Cc1cnc(NC(=O)Cc2ccc(S(=O)(=O)N3CCOCC3)s2)s1	Keap1-Nrf2 PPI 13 (no result: EBV gp42 block, MEX-5 binding) | Keap1 Kelch bind inactive
O=C(CN1C(=O)NC2(CCCC2)C1=O)Nc1ccc(C(F)(F)F)cc1	Keap1-Nrf2 PPI 12 (no result: EBV gp42 block) | Keap1 Kelch bind inactive
Cc1ccc(C)c(-c2csc(NC(=O)c3cnccn3)n2)c1	none
CN(N=Nc1ccc([N+](=O)[O-])cc1)c1ccccc1	C-LANA FP 101, EBV gp42 block 82, Keap1-Nrf2 PPI 113, MEX-5 binding -58 | Keap1 Kelch bind inactive
Cc1ccc(C(=O)NC2CCN(CC(=O)NCc3cccs3)CC2)cc1	none
CCCCC(=O)Nc1c(-c2ccc(OC)c(OC)c2)c(=O)c2ccccc2n1C	none (no result: EBV gp42 block)
O=C1c2cccc3c(N4CCCCC4)ccc(c23)C(=O)N1c1ccccc1O	Keap1-Nrf2 PPI 16, MEX-5 binding -56 | Keap1 Kelch bind inactive
O=S(=O)(O)c1ccc(O)c2cc(Nc3ccccc3)ccc12	C-LANA FP 120, Keap1-Nrf2 PPI 25 (no result: EBV gp42 block, T cell HTS, MEX-5 binding, GRK2 inh) | Keap1 Kelch bind 0.97
CCCCCC(=O)N1CCCC1	Keap1-Nrf2 PPI 16 | Keap1 Kelch bind inactive | Dye-only ctr inactive
COc1ccc2ccccc2c1C(O)c1nccn1C (stereo unspecified)	EBV gp42 block 60, Keap1-Nrf2 PPI 33 | Keap1 Kelch bind inactive
CC1OC2(C)OC(=N)C1(C#N)C(C#N)(C#N)C2c1ccccc1 (stereo unspecified)	Keap1-Nrf2 PPI 23 | Keap1 Kelch bind inactive | Dye-only ctr inactive
CC1OC23CCCCC2C(C#N)(C(=N)O3)C1(C#N)C#N (stereo unspecified)	none
COc1cccc(/C=C2\SC(=S)N(CCC(=O)NNC(=O)c3ccccc3OC)C2=O)c1	none (no result: EBV gp42 block)
Cc1cccc(N2C(=O)c3cccc4c(N)ccc(c34)C2=O)c1	C-LANA FP 135, Keap1-Nrf2 PPI 75, MEX-5 binding inconclusive (no result: EBV gp42 block) | Keap1 Kelch bind inactive | Dye-only ctr inactive
Nc1ccc2nc3c(=O)n(C4CCCCC4)c(=O)[nH]c3nc2c1	EBV gp42 block 152, Keap1-Nrf2 PPI 60, MEX-5 binding inconclusive | Keap1 Kelch bind inactive | Dye-only ctr inactive
COc1cccc(-n2c(N)c(C#N)c3ccc([N+](=O)[O-])cc3c2=O)c1	none (no result: C-LANA FP, Keap1-Nrf2 PPI)
CCCN(CCC)S(=O)(=O)c1ccc(C(=O)OCCN2C(=O)c3cccc4c(N5CCOCC5)ccc(c34)C2=O)cc1	EBV gp42 block 135, Keap1-Nrf2 PPI 39, MEX-5 binding inconclusive | Keap1 Kelch bind inactive | Dye-only ctr inactive
CC(=O)N1CC=C2C(C#N)=C(N)C(C#N)(C#N)C(CCc3ccccc3)C2C1 (stereo unspecified)	none
CC(C)N1CCN(Cc2cccc3nonc23)CC1CCO (stereo unspecified)	none
CCOc1cc(/C=C2\C(=N)N3N=C(C)SC3=NC2=O)ccc1OCCOc1cccc(OC)c1	none (no result: EBV gp42 block)
COc1cc(C2C3=C(CC(C)(C)CC3=O)N(C)C(=O)N2C)cc(OC)c1OC (stereo unspecified)	none
COc1ccc(N=Nc2nc3ccc(Br)cc3n2C)cc1	C-LANA FP 70, EBV gp42 block 51, Keap1-Nrf2 PPI 48, MEX-5 binding -50 | Keap1 Kelch bind inactive
COc1ccc(/C=C(/NC(=O)c2ccco2)C(=O)N2CCc3ccccc32)cc1OC	none
O=C(CSCC(=O)Nc1ccccc1)N/N=C/c1c(O)ccc2ccccc12	Keap1-Nrf2 PPI 12 (no result: MEX-5 binding) | Keap1 Kelch bind inactive | Dye-only ctr inactive
O=C1C(=O)N(CCCn2ccnc2)C(c2ccc(Br)cc2)/C1=C(\O)c1ccc2c(c1)OCCO2 (stereo unspecified)	none (no result: EBV gp42 block)
Cc1ccc(NC(=O)NC(=O)CN2CCN(c3ccc(O)cc3)CC2)c(C)c1	none (no result: EBV gp42 block)
CCCCn1c(=O)[nH]c2nc3cc(N)ccc3nc2c1=O	EBV gp42 block 174, Keap1-Nrf2 PPI 50 (no result: MEX-5 binding) | Keap1 Kelch bind inactive | Dye-only ctr inactive
Cc1ccc(OC(C)C(=O)N2CCN(c3ccccn3)CC2)cc1 (stereo unspecified)	Keap1-Nrf2 PPI 35 (no result: EBV gp42 block, T cell HTS, MEX-5 binding, GRK2 inh) | Keap1 Kelch bind inactive
CCOc1cccc(C2C(C(=O)c3ccc(C)o3)=C(O)C(=O)N2Cc2ccncc2)c1 (stereo unspecified)	none
CC(=O)Nc1ccc(NS(=O)(=O)c2ccc3c(c2)oc(=O)n3C)cc1	Keap1-Nrf2 PPI 19 (no result: EBV gp42 block) | Keap1 Kelch bind inactive
